The source made the active and inactive calls. The calls are words filed in the database; no cut-off is given here.
How the values were obtained:
HT-29 [1] = assay: Antitumor activity against human HT-29 cells xenografted in immunodeficient NCr nu/nu mouse assessed as inhibition of cell growth at 5 mg/kg, ip qd for 4 days administered from day 3 to day 6 post-implantation measured on day 7; assay type: functional, organism-based; parameters: dose 5 mg/kg
In short: (§1)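 HT-29 human colon cancer cells in hollow fibres implanted in 8–9-week-old NCr nu/nu mice. Drug in DMSO/Cremophor, diluted with water to 13% DMSO and 25% Cremophor. Doses 5.0–20.0 mg/kg ip once daily for 4 days (days 3–6); vehicle control; paclitaxel 5 mg/kg. Fibres retrieved day 7. Modified MTT net growth (day 7 minus day 0) relative to vehicle; n=3 treated; Student's t test.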

HT-29 [2] = assay: Cytotoxicity against human HT-29 cells; assay type: functional, cell-based
In short: (§2)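 Paired cancer (HT-29 colon) and normal (CCD-112CoN colon) human cell lines, same screening method for both. Paclitaxel and etoposide as positive controls. IC50 from nonlinear regression. Triplicate measurements, representative of two independent experiments.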

[3] = Cytotoxicity against human CCD-112CoN cells; assay type: cell-based; in short: as §2
HT-29 [4] = assay: Induction of apoptosis in human HT-29 cells assessed as caspase-3 activation by measuring cleaved caspase-3 level at 1 to 10 uM after 24 hrs by western blot analysis; assay type: functional, cell-based
In short: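 HT-29 cells exposed 24 h to a range of concentrations. Lysed in NP-40/HEPES pH 7.5/0.5 M NaCl buffer with protease and phosphatase inhibitors. Resolved on 4–15% SDS-PAGE and immunoblotted with rabbit monoclonal cleaved caspase-3 (Asp175) antibody. Representative of three independent experiments.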

HT-29 [5] = assay: Antitumor activity against human HT-29 cells xenografted in immunodeficient NCr nu/nu mouse assessed as inhibition of cell growth at 10 to 20 mg/kg, ip qd for 4 days administered from day 3 to day 6 post-implantation measured on day 7; assay type: functional, organism-based; in short: as §1
HT-29 [6] = assay: Antitumor activity against human HT-29 cells xenografted in ip dosed immunodeficient NCr nu/nu mouse assessed as inhibition of cell growth administered qd for 4 days from day 3 to day 6 post-implantation measured on day 7; assay type: functional, organism-based; in short: as §1
HT-29 [7] = assay: Induction of apoptosis in human HT-29 cells assessed as late apoptotic cells at 1 uM after 72 hrs by flow cytometry (reference value: 8.60%); assay type: functional
HT-29 [8] = assay: Induction of apoptosis in human HT-29 cells assessed as late apoptotic cells at 5 uM after 72 hrs by flow cytometry (reference value: 8.60%); assay type: functional
HT-29 [9] = assay: Induction of apoptosis in human HT-29 cells assessed as early apoptotic cells at 1 uM after 72 hrs by flow cytometry (reference value: 3.93%); assay type: functional
[10] = molecular target: DNA topoisomerase 2-alpha (Homo sapiens) (UniProt P11388); assay: Inhibition of topoisomerase 2-alpha (unknown origin)-mediated relaxation of supercoiled pBR322 DNA at 100 uM by ethidium bromide staining based agarose gel electrophoresis
Sequence of DNA topoisomerase 2-alpha (Homo sapiens) (P11388 whole entry): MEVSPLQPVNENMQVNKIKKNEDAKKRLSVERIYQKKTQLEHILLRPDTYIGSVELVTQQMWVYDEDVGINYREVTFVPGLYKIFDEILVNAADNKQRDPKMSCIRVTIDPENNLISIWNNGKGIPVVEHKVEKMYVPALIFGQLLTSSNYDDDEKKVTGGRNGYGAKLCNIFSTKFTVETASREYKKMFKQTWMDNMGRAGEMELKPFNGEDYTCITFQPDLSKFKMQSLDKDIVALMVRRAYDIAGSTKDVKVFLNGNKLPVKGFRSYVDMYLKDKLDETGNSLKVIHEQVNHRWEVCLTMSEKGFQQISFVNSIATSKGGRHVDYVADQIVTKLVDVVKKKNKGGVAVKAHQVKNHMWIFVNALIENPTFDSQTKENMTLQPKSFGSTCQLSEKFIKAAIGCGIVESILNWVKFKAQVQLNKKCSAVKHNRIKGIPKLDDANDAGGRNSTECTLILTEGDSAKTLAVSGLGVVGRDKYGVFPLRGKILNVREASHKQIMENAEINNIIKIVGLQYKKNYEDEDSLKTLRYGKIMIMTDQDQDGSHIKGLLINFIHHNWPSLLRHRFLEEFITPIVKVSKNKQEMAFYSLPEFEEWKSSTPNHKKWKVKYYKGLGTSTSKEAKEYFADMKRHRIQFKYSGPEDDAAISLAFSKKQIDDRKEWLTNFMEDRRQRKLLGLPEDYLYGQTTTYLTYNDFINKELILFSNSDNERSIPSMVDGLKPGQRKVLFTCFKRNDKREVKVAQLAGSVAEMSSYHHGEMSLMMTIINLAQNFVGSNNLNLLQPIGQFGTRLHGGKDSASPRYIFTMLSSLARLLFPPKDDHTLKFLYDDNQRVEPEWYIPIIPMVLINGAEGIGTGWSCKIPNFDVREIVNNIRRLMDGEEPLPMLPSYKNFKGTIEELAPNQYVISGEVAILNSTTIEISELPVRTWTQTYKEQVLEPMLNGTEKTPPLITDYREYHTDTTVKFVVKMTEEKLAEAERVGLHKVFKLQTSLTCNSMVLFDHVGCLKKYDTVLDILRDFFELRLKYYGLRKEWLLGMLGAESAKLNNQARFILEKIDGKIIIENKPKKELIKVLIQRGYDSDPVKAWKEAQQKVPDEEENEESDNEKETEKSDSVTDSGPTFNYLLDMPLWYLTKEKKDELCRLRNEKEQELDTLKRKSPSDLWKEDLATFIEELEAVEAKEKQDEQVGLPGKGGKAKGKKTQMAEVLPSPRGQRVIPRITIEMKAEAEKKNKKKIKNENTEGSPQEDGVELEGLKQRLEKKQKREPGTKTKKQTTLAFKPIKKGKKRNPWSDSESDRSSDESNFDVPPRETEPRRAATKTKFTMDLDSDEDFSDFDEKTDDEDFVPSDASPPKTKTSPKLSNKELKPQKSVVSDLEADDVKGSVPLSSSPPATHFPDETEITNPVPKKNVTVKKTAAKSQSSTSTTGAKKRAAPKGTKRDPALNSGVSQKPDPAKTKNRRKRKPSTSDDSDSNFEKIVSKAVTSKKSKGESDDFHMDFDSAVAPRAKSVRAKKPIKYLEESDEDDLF

HT-29 [11] = assay: Induction of apoptosis in human HT-29 cells assessed as early apoptotic cells at 5 uM after 72 hrs by flow cytometry (reference value: 3.93%); assay type: functional
Mus musculus = assay: Toxicity in immunodeficient NCr nu/nu mouse xenografted with human HT-29 cells at 5 to 20 mg/kg, ip qd for 4 days administered from day 3 to day 6 post-implantation; assay type: organism-based; parameters: dose 5-20 mg/kg, route intraperitoneal; conditions: in vivo, 96 h
In short: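 NCr nu/nu mice bearing hollow-fibre HT-29 implants. Dosed ip once daily for 4 days at 5.0–20.0 mg/kg in 13% DMSO/25% Cremophor/water. Body weight recorded daily and signs of toxicity observed until sacrifice on day 7.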

Row | Structure (SMILES) | IC50 (HT-29 [2]) | IC50 [3] | inhibition [10] | other results
1 | COc1cc2c(O[C@@H]3OC[C@H](OC(C)=O)[C@H](OC(C)=O)[C@H]3O)c3c(c(-c4ccc5c(c4)OCO5)c2cc1OC)C(=O)OC3 | 0.17 µM | > 100 µM | inactive | inhibition (HT-29 [1]): inactive; Activity (HT-29 [4]): Active; inhibition (HT-29 [5]): Active; inhibition (HT-29 [6]): Dose-dependent effect; Activity (HT-29 [7]): 27.3%; Activity (HT-29 [8]): 38%; Activity (HT-29 [9]): 28.2%; Activity (HT-29 [11]): 30.3%; Activity (Mus musculus): Non-toxic
2 | COc1cc2c(O[C@@H]3OC[C@H](O)[C@H](OC(C)=O)[C@H]3O)c3c(c(-c4ccc5c(c4)OCO5)c2cc1OC)C(=O)OC3 | 1.8 µM |  |  | 
3 | COc1cc2c(O[C@@H]3OC[C@H](O)[C@H](O)[C@H]3O)c3c(c(-c4ccc5c(c4)OCO5)c2cc1OC)C(=O)OC3 [ACUTISSIMALIGNAN A] | 3.2 µM | > 100 µM | inactive | 
4 | COc1cc2c(O[C@@H]3OC[C@H](OC(C)=O)[C@H](O)[C@H]3O)c3c(c(-c4ccc5c(c4)OCO5)c2cc1OC)C(=O)OC3 | 1.8 µM |  |  | 
5 | COc1cc2c(OC)c3c(c(-c4ccc5c(c4)OCO5)c2cc1OC)C(=O)OC3 [JUSTICIDIN A] | > 10 µM |  |  | 
6 | COc1cc2c(O)c3c(c(-c4ccc5c(c4)OCO5)c2cc1OC)C(=O)OC3 [DIPHYLLIN] | 7.6 µM |  |  | 
7 | CC(=O)O[C@H]1C(=O)[C@@]2(C)[C@H]([C@H](OC(=O)c3ccccc3)[C@]3(O)C[C@H](OC(=O)[C@H](O)[C@@H](NC(=O)c4ccccc4)c4ccccc4)C(C)=C1C3(C)C)[C@]1(OC(C)=O)CO[C@@H]1C[C@@H]2O [PACLITAXEL] |  | 23 µM |  | 
8 | COc1cc2c(O[C@@H]3OC[C@H](OC(C)=O)[C@H](OC(C)=O)[C@H]3OC(C)=O)c3c(c(-c4ccc5c(c4)OCO5)c2cc1OC)C(=O)OC3 | 0.11 µM |  | inactive | 
9 | COc1cc2c(O[C@@H]3O[C@H](CO)[C@@H](O)[C@H](O)[C@H]3O)c3c(c(-c4ccc5c(c4)OCO5)c2cc1OC)C(=O)OC3 | > 10 µM |  |  | 
10 | COc1cc([C@@H]2c3cc4c(cc3[C@@H](O[C@@H]3O[C@@H]5CO[C@@H](C)O[C@H]5[C@H](O)[C@H]3O)[C@H]3COC(=O)[C@H]23)OCO4)cc(OC)c1O [ETOPOSIDE] |  |  |  | Activity (HT-29 [4]): inactive; Activity (HT-29 [7]): 19.8%; Activity (HT-29 [8]): 25.3%; Activity (HT-29 [9]): 12.9%; Activity (HT-29 [11]): 12.5%

Source: ChEMBL document CHEMBL3297715, “Potent cytotoxic arylnaphthalene lignan lactones from Phyllanthus poilanei” (J Nat Prod, 2014)
